Assay results published in ChEMBL document CHEMBL1649117, “GRL-02031, a novel nonpeptidic protease inhibitor (PI) containing a stereochemically defined fused cyclopentanyltetrahydrofuran potent against multi-PI-resistant human immunodeficiency virus type 1 in vitro” (Antimicrob Agents Chemother, 2009).

Key:
[1] = test system: Human immunodeficiency virus 1; assay: Antiviral activity against HIV1 MOKW infected in human PHA-PBC assessed as inhibition of p24 Gag protein production by ELISA; type: functional, organism-based; settings: Human immunodeficiency virus 1, MOKW
Summary of the method: (§1)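 Phytohemagglutinin-stimulated PBMs (10^6/ml) infected with 50 TCID50s of each primary isolate, cultured with or without drug in 10-fold serial dilutions. On day 7, supernatant p24 Gag was measured by automated chemiluminescent enzyme immunoassay. […] Triplicate.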

[2] = test system: Human immunodeficiency virus 1; assay: Antiviral activity against HIV1 NL4-3 harboring L10I/G48V/I54V/L90M amino acid substitution in protease encoding region infected in human MT4 cells assessed as inhibition of p24 Gag protein production selected at 5 uM of saquinavir by ELISA; type: functional, organism-based; settings: Human immunodeficiency virus 1, NL4-3, MT4
Summary of the method: (§2)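 HIV-1NL4-3 (500 TCID50s) was passaged in MT-4 cells, starting at 0.01–0.03 µM PI and raising the drug generally two- to threefold as virus propagated. Cell-free passage used day-7 supernatants. Variants were then tested in MT-4 cells (10^5/ml) with 100 TCID50s, with or without drug, at 37°C. Day-7 p24 Gag was read by chemiluminescent immunoassay; EC50 vs drug-free control; triplicate.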

[3] = test system: Human immunodeficiency virus 1; assay: Antiviral activity against HIV1 NL4-3 harboring L23I/K43I/M46I/I50L/G51A/A71V amino acid substitution in protease encoding region infected in human MT4 cells assessed as inhibition of p24 Gag protein production selected at 1 uM of atazanavir by ELISA; type: functional, organism-based; settings: Human immunodeficiency virus 1, NL4-3, MT4; summary of the method: as §2
[4] = test system: Human immunodeficiency virus 1; assay: Antiviral activity against HIV1 NL4-3 harboring L10F/L24I/M46I/L63P/A71V/G73S/V82T amino acid substitution in protease encoding region infected in human MT4 cells assessed as inhibition of p24 Gag protein production selected at 5 uM of indinavir by ELISA; type: functional, organism-based; settings: Human immunodeficiency virus 1, NL4-3, MT4; summary of the method: as §2
[5] = test system: Human immunodeficiency virus 1; assay: Antiviral activity against HIV1 MM harboring L10I/K43T/M46L/I54V/L63P/A71V/V82A/L90M/Q92K in protease encoding region infected in human PHA-PBC assessed as inhibition of p24 Gag protein production by ELISA; type: functional, organism-based; settings: Human immunodeficiency virus 1, MM; summary of the method: as §1
[6] = test system: Human immunodeficiency virus 1; assay: Antiviral activity against HIV1 B harboring L10I/I15V/E35D/N37E/K45R/I54V/L63P/A71V/V82T/L90M/I93L/C95F in protease encoding region infected in human PHA-PBC assessed as inhibition of p24 Gag protein production by ELISA; type: functional, organism-based; settings: Human immunodeficiency virus 1, B; summary of the method: as §1
[7] = test system: Human immunodeficiency virus 1; assay: Antiviral activity against HIV1 NL4-3 harboring L10F/M46I/I54V/V82A amino acid substitution in protease encoding region infected in human MT4 cells assessed as inhibition of p24 Gag protein production selected at 1 uM of Lopinavir by ELISA; type: functional, organism-based; settings: Human immunodeficiency virus 1, NL4-3, MT4
Summary of the method: (§3)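 Cell-free passage used day-7 supernatants. Variants were then tested in MT-4 cells (10^5/ml) with 100 TCID50s, with or without drug, at 37°C. Day-7 p24 Gag was read by chemiluminescent immunoassay; EC50 vs drug-free control; triplicate.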

[8] = test system: Human immunodeficiency virus 1; assay: Antiviral activity against HIV1 NL4-3 harboring L10F/V32I/M46I/I54M//A71V/I84V amino acid substitution in protease encoding region infected in human MT4 cells assessed as inhibition of p24 Gag protein production selected at 5 uM of amprenavir by ELISA; type: functional, organism-based; settings: Human immunodeficiency virus 1, NL4-3, MT4; summary of the method: as §3
[9] = test system: Human immunodeficiency virus 1; assay: Antiviral activity against HIV1 ERS104pre infected in human PHA-PBC assessed as inhibition of p24 Gag protein production by ELISA; type: functional, organism-based; settings: Human immunodeficiency virus 1, ERS104pre
Summary of the method: (§4)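 Phytohemagglutinin-stimulated PBMs (10^6/ml) infected with 50 TCID50s of each primary isolate, cultured with or without drug in 10-fold serial dilutions. On day 7, supernatant p24 Gag was measured by automated chemiluminescent enzyme immunoassay. Triplicate.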

[10] = test system: Human immunodeficiency virus 1; assay: Antiviral activity against HIV1 A harboring L10I/I15V/E35D/N37E/K45R/I54V/L63P/A71V/V82T/L90M/I93L/C95F in protease encoding region infected in human PHA-PBC assessed as inhibition of p24 Gag protein production by ELISA; type: functional, organism-based; settings: Human immunodeficiency virus 1, A; summary of the method: as §4
[11] = test system: Human immunodeficiency virus 1; assay: Antiviral activity against HIV1 NL4-3 harboring M46I/V82F/I84V amino acid substitution in protease encoding region infected in human MT4 cells assessed as inhibition of p24 Gag protein production selected at 5 uM of ritonavir by ELISA; type: functional, organism-based; settings: Human immunodeficiency virus 1, NL4-3, MT4; summary of the method: as §2
[12] = test system: Human immunodeficiency virus 1; assay: Antiviral activity against HIV1 NL4-3 infected in human MT4 cells assessed as inhibition of p24 gag protein production by ELISA; type: functional, organism-based; settings: Human immunodeficiency virus 1, NL4-3, MT4
Summary of the method: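 MT-4 cells (10^5/ml) were infected with 100 TCID50s of HIV-1 and cultured at 37°C with or without various drug concentrations. On day 7, supernatant p24 Gag was measured by automated chemiluminescent enzyme immunoassay. […] Assays were run in triplicate.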

[13] = test system: Human immunodeficiency virus 1; assay: Antiviral activity against HIV1 C harboring L10I/I15V/K20R/L24I/M36I/M46L/I54V/I62V/L63P/K70Q/V82A/L89M in protease encoding region infected in human PHA-PBC assessed as inhibition of p24 Gag protein production by ELISA; type: functional, organism-based; settings: Human immunodeficiency virus 1, C; summary of the method: as §1
[14] = test system: Human immunodeficiency virus 1; assay: Antiviral activity against HIV1 NL4-3 harboring L10F/D30N/K45I/A71V/T74S amino acid substitution in protease encoding region infected in human MT4 cells assessed as inhibition of p24 Gag protein production selected at 5 uM of nelfinavir by ELISA; type: functional, organism-based; settings: Human immunodeficiency virus 1, NL4-3, MT4; summary of the method: as §2
[15] = test system: Human immunodeficiency virus; assay: Antiviral activity against HIV1 LAI infected in human MT2 cells after 7 days by MTT assay; type: functional, organism-based; settings: Human immunodeficiency virus 1, LAI, MT2, 168 h
[16] = test system: Human immunodeficiency virus 1; assay: Antiviral activity against HIV1 JSL harboring L10I/L24I/L33F/E35D/M36I/N37S/M46L/I54V/R57K/I62V/L63P/A71V/G73S/82A in protease encoding region infected in human PHA-PBC assessed as inhibition of p24 Gag protein production by ELISA; type: functional, organism-based; settings: Human immunodeficiency virus 1, JSL; summary of the method: as §1
[17] = test system: Human immunodeficiency virus 1; assay: Antiviral activity against HIV1 G harboring L10I/V11I/T12E/I15V/L19I/R41K/M46L/L63P/A71T/V82A/L90M in protease encoding region infected in human PHA-PBC assessed as inhibition of p24 Gag protein production by ELISA; type: functional, organism-based; settings: Human immunodeficiency virus 1, G; summary of the method: as §1
[18] = test system: Human immunodeficiency virus 1; assay: Antiviral activity against HIV1 TM harboring L10I/K14R/R41K/M46L/I54V/L63P/A71V/V82A/L90M/I93L in protease encoding region infected in human PHA-PBC assessed as inhibition of p24 Gag protein production by ELISA; type: functional, organism-based; settings: Human immunodeficiency virus 1, TM; summary of the method: as §1
[19] = test system: Human immunodeficiency virus 1; assay: Antiviral activity against HIV1 NL4-3 harboring L10F/L33F/M46I/I47V/Q58E/V82I/I84V/I85V amino acid substitution in protease encoding region infected in human MT4 cells assessed as inhibition of p24 Gag protein production selected at 5 uM of GRL-02031 by ELISA; type: functional, organism-based; settings: Human immunodeficiency virus 1, NL4-3, MT4; summary of the method: as §3
[20] = test system: Human immunodeficiency virus 1; assay: Ratio of EC50 for HIV1 C harboring L10I/I15V/K20R/L24I/M36I/M46L/I54V/I62V/L63P/K70Q/V82A/L89M in protease encoding region to EC50 for HIV1 ERS104pre; type: functional
[21] = test system: Human immunodeficiency virus 1; assay: Ratio of EC50 for HIV1 MM harboring L10I/K43T/M46L/I54V/L63P/A71V/V82A/L90M/Q92K in protease encoding region infected to EC50 for HIV1 ERS104pre; type: functional
[22] = test system: Human immunodeficiency virus 1; assay: Ratio of EC50 for HIV1 G harboring L10I/V11I/T12E/I15V/L19I/R41K/M46L/L63P/A71T/V82A/L90M in protease encoding region to EC50 for HIV1 ERS104pre; type: functional
[23] = test system: Human immunodeficiency virus 1; assay: Ratio of EC50 for HIV1 A harboring L10I/I15V/E35D/N37E/K45R/I54V/L63P/A71V/V82T/L90M/I93L/C95F in protease encoding region to EC50 for HIV1 ERS104pre; type: functional
[24] = test system: Human immunodeficiency virus 1; assay: Ratio of EC50 for HIV1 TM harboring L10I/K14R/R41K/M46L/I54V/L63P/A71V/V82A/L90M/I93L in protease encoding region to EC50 for HIV1 ERS104pre; type: functional
Summary of the method: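 PHA-stimulated PBMs (10^6/ml) infected with 50 TCID50s of primary HIV-1 isolate and cultured with 10-fold serial drug dilutions. Day 7 supernatant p24 Gag measured by chemiluminescent enzyme immunoassay. […] Triplicate. Ratio is resistant isolate EC50 over reference isolate EC50.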

[25] = test system: Human immunodeficiency virus 1; assay: Ratio of EC50 for HIV1 B harboring L10I/I15V/E35D/N37E/K45R/I54V/L63P/A71V/V82T/L90M/I93L/C95F in protease encoding region to EC50 for HIV1 ERS104pre; type: functional
[26] = test system: Human immunodeficiency virus 1; assay: Ratio of EC50 for HIV1 JSL harboring L10I/L24I/L33F/E35D/M36I/N37S/M46L/I54V/R57K/I62V/L63P/A71V/G73S/82A in protease encoding region to EC50 for HIV1 ERS104pre; type: functional

SMILES	EC50 [1] [nM]	EC50 [2] [nM]	EC50 [3] [nM]	EC50 [4] [nM]	EC50 [5] [nM]	EC50 [6] [nM]	EC50 [9] [nM]	EC50 [10] [nM]	EC50 [11] [nM]	EC50 [13] [nM]	EC50 [14] [nM]	EC50 [16] [nM]	EC50 [17] [nM]	EC50 [18] [nM]	Ratio EC50 [20]	Ratio EC50 [21]	Ratio EC50 [22]	Ratio EC50 [23]	Ratio EC50 [24]	Ratio EC50 [25]	also measured
CC(C)c1nc(CN(C)C(=O)N[C@H](C(=O)N[C@@H](Cc2ccccc2)C[C@H](O)[C@H](Cc2ccccc2)NC(=O)OCc2cncs2)C(C)C)cs1 [RITONAVIR]	36	> 1000	140	> 1000	> 1000	> 1000	36	> 1000	> 1000	> 1000	80	> 1000	> 1000	> 1000							EC50 [7]: > 1000 nM; EC50 [8]: > 1000 nM; EC50 [12]: 21 nM; EC50 [15]: 38 nM; EC50 [19]: 260 nM
Cc1cccc(C)c1OCC(=O)N[C@@H](Cc1ccccc1)[C@@H](O)C[C@H](Cc1ccccc1)NC(=O)[C@H](C(C)C)N1CCCNC1=O [LOPINAVIR]	29	700	25	> 1000	620	250			110	460	290	740	130	230							
CC(C)CN(C[C@@H](O)[C@H](Cc1ccccc1)NC(=O)O[C@H]1CO[C@H]2OCC[C@H]21)S(=O)(=O)c1ccc(N)cc1	3				17	26	3.5	3				26		4	2	5	2	1	1	7	Ratio EC50 [26]: 7
Cc1cn([C@H]2C[C@H](N=[N+]=[N-])[C@@H](CO)O2)c(=O)[nH]c1=O [ZIDOVUDINE]	16				450	> 1000	5	120		280		180	600	890	56	90	>120	24	178	200	Ratio EC50 [26]: 36
